From PMC7495461 (ACS Omega, 2020)

How the values were obtained:
HepG2 cells [1] = assay: MTT cell viability assay; type: cell-based; settings: Homo sapiens, HepG2, 48 h, read-out: HepG2 IC50
How it was run: (§1)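 MCF-7 or HepG2 cells were seeded at 8000–9000 cells/well. After 10 h they were exposed to test compound (0.1–80 μM) for 48 h at 37 °C in a humidified CO2 incubator. Medium was replaced with MTT (from a 5 mg/mL PBS pH 7.4 stock) in DMEM for 4–5 h. Formazan was dissolved in DMSO and absorbance read at 570/590 nm. Percent viability was used to derive IC50, with mean ± SD of n = 3 and paclitaxel as positive control.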

MARK4 = target: T1, MARK4 (Homo sapiens, UniProt Q96L34); assay: MARK4 enzyme inhibition assay; type: biochemical
T1 sequence (Q96L34 1-752): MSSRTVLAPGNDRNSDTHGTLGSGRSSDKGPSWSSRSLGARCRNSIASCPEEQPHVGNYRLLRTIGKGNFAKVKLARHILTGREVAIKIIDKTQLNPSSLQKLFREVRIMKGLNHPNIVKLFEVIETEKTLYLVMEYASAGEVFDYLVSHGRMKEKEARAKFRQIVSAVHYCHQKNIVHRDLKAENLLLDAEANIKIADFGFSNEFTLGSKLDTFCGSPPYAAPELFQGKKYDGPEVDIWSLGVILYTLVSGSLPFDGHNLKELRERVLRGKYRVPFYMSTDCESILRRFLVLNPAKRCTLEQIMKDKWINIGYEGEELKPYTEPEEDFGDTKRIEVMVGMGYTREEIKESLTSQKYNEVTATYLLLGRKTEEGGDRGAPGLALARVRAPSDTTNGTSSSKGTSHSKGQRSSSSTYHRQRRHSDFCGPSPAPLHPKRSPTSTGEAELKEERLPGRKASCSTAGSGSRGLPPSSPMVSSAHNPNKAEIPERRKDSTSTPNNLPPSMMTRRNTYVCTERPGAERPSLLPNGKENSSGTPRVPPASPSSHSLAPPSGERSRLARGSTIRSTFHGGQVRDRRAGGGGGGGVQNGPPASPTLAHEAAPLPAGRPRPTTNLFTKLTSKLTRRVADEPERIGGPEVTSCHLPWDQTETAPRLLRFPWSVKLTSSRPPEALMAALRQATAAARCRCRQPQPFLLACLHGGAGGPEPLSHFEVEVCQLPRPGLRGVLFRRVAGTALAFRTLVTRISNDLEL

MCF-7 cells [2] = assay: MTT cell viability assay; type: cell-based; settings: Homo sapiens, MCF7, 48 h, read-out: MCF-7 IC50
How it was run: as §1

HepG2 cells [3] = assay: Apoptosis assay; type: cell-based, human; settings: IC50 dose, 10 h, Annexin-V/PI
How it was run: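 HepG2 cells were seeded at 2.5 × 10^5 cells/well in six-well plates and grown to 80% confluency. They were treated for 10 h at 37 °C, with media-only controls. Cells were trypsinized, washed three times with PBS and stained with FITC-Annexin-V and PI in Annexin binding buffer. About 10,000 events per sample were acquired by flow cytometry. Measurements were duplicate ± SD, with unpaired t-test against vehicle control.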

HepG2 cells [4] = assay: Estimation of ROS production; type: cell-based, human; settings: HepG2, IC50 dose, 5–6 h, vs vehicle control
How it was run: (§2)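 MCF-7 or HepG2 cells were plated at 2.5 × 10^5 cells/well, treated next day for 5–6 h, with H2O2 as positive control. They were loaded with 10 μM DCFDA for 30 min at 37 °C in the dark, then trypsinized and pelleted. DCF fluorescence was read by spectrofluorimeter (ex 485, em 500–550 nm). Measurements were triplicate, with unpaired t-test against vehicle control.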

MCF-7 cells [5] = assay: Estimation of ROS production; type: cell-based, human; settings: MCF-7, IC50 dose, 5–6 h, vs vehicle control
How it was run: as §2

HEK293 cells = assay: MTT cell viability assay, noncancerous cells; type: cell-based, human; settings: up to 100 μM, 48 h
How it was run: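 HEK293 cells were exposed to increasing test compound concentrations for 48 h. Viability was expressed as viable cells as a percentage of untreated control. Data are mean ± SD, n = 3.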

IC50 (HepG2 cells [1]) [µM]	IC50 (MARK4) [µM]	IC50 (MCF-7 cells [2]) [µM]	MARK4 inhibition at a single dose (MARK4; single dose of 20 μM, initial screening)	SMILES	apoptosis induced, % of HepG2 cells (HepG2 cells [3]) [%]	DCF fluorescence (level of ROS production) (HepG2 cells [4])	DCF fluorescence (level of ROS production) (MCF-7 cells [5])	viability of noncancerous cells (HEK293) (HEK293 cells)
38.5	> 20	37.3		Cc1ncc([N+](=O)[O-])n1C(=NO)c1ccccc1 [Compound 4a, N-[(2-Methyl-5-nitro-1H-imidazol-1-yl)(phenyl)methylidene]hydroxylamine]				
32.7	> 20	34.4		COc1ccc(C(=NO)n2c([N+](=O)[O-])cnc2C)cc1 [Compound 4b, N-[(4-Methoxyphenyl)(2-methyl-5-nitro-1H-imidazol-1-yl)methylidene]hydroxylamine]				
33.2	> 20	32.5		Cc1ccc(C(=NO)n2c([N+](=O)[O-])cnc2C)cc1 [Compound 4c, N-[(2-Methyl-5-nitro-1H-imidazol-1-yl)(4-methylphenyl)methylidene]hydroxylamine]				
35.4	> 20	33.3		CCOc1ccc(C(=NO)n2c([N+](=O)[O-])cnc2C)cc1 [Compound 4d, N-[(4-Ethoxyphenyl)(2-methyl-5-nitro-1H-imidazol-1-yl)methylidene]hydroxylamine]				
21.5	18.5	23.3		CCc1ccc(C(=NO)n2c([N+](=O)[O-])cnc2C)cc1 [Compound 4e, N-[(4-Ethylphenyl)(2-methyl-5-nitro-1H-imidazol-1-yl)methylidene]hydroxylamine]				
24.8	> 20	28.8		Cc1ncc([N+](=O)[O-])n1C(=NO)c1ccc(Cl)cc1 [Compound 4f, N-[(4-Chlorophenyl)(2-methyl-5-nitro-1H-imidazol-1-yl)methylidene]hydroxylamine]				
25.3	16.2	22.5		Cc1ncc([N+](=O)[O-])n1C(=NO)c1ccc([N+](=O)[O-])cc1 [Compound 4g, N-[(2-Methyl-5-nitro-1H-imidazol-1-yl)(4-nitrophenyl)methylidene]hydroxylamine]				
5.99	1.47	3.74	significant inhibition	Cc1ncc([N+](=O)[O-])n1C(=NO)c1ccccc1C(F)(F)F [Compound 4h, N-{(2-Methyl-5-nitro-1H-imidazol-1-yl)[2-(trifluoromethyl)phenyl]methylidene}hydroxyl Amine]	20.8	decreases	decreases	did not affect the viability
